Assay results from ChEMBL document CHEMBL3992538, “Hybrids of thienopyrimidinones and thiouracils as anti-tubercular agents: SAR and docking studies” (Eur J Med Chem, 2017).
In brackets after ≈: the same amount, converted by molar mass.

Key:
[1] = Selectivity index, ratio of GI50 for human HeLa cells to MIC for active stage of Mycobacterium tuberculosis H37Ra ATCC 25177 infected in human THP1 cells; assay type: toxicity, cell-based; settings: read-out: Selectivity Index
In short: (§1)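 Selectivity index is the cytotoxic GI50 against the named human cell line divided by the antimycobacterial value. Activity counted as specific when SI >10.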

[2] = Selectivity index, ratio of GI50 for human PANC1 cells to MIC for dormant stage of Mycobacterium tuberculosis H37Ra ATCC 25177; assay type: toxicity; settings: PANC-1 cells, read-out: Selectivity Index; in short: as §1
[3] = Cytotoxicity against human HeLa cells assessed as growth inhibition by MTT assay; assay type: cell-based
In short: (§2)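 MTT assay in duplicate on THP-1 leukaemia, A549 lung adenocarcinoma, PANC-1 pancreatic adenocarcinoma and HeLa cervical carcinoma cells, all obtained from ECCC.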

[4] = Selectivity index, ratio of GI50 for human A549 cells to MIC for dormant stage of Mycobacterium tuberculosis H37Ra ATCC 25177 infected in human THP1 cells; assay type: toxicity, cell-based; settings: read-out: Selectivity Index; in short: as §1
[5] = test system: Mycobacterium tuberculosis; experiment: Antitubercular activity against active stage of Mycobacterium tuberculosis H37Ra ATCC 25177 infected in human THP1 cells after 8 days by nitrate reductase assay; assay type: functional; settings: H37Ra ATCC 25177, 192 h
In short: (§3)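 Ex vivo test of H37Ra in THP-1 cells by nitrate reductase assay, absorbance read at 540 nm. Active stage incubated 8 days and dormant stage 12 days. H37Ra (ATCC 25177) grown in M. pheli medium to OD 1.0 and subcultured once from -70°C stock.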

[6] = Selectivity index, ratio of GI50 for human HeLa cells to MIC for active stage of Mycobacterium tuberculosis H37Ra ATCC 25177; assay type: toxicity, cell-based; settings: read-out: Selectivity Index; in short: as §1
[7] = Selectivity index, ratio of GI50 for human HeLa cells to MIC for dormant stage of Mycobacterium tuberculosis H37Ra ATCC 25177 infected in human THP1 cells; assay type: toxicity, cell-based; settings: read-out: Selectivity Index; in short: as §1
[8] = Selectivity index, ratio of GI50 for human A549 cells to MIC for dormant stage of Mycobacterium tuberculosis H37Ra ATCC 25177; assay type: toxicity; settings: read-out: Selectivity Index; in short: as §1
[9] = Selectivity index, ratio of GI50 for human A549 cells to MIC for active stage of Mycobacterium tuberculosis H37Ra ATCC 25177 infected in human THP1 cells; assay type: toxicity, cell-based; settings: read-out: Selectivity Index; in short: as §1
[10] = test system: Mycobacterium tuberculosis; experiment: Antitubercular activity against dormant stage of Mycobacterium tuberculosis H37Ra ATCC 25177 after 12 days by XTT reduction menadione assay; assay type: functional; settings: H37Ra ATCC 25177, 288 h
In short: (§4)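 M. tuberculosis H37Ra (ATCC 25177), grown to log phase (OD 1.0) in M. pheli medium from -70°C stock, subcultured once before inoculation. Incubation 8 days (active) or 12 days (dormant). XRMA read-out as absorbance at 470 nm.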

[11] = Cytotoxicity against human THP1 cells assessed as growth inhibition by MTT assay; assay type: cell-based; settings: THP-1 cells; in short: as §2
[12] = Selectivity index, ratio of GI50 for human A549 cells to MIC for active stage of Mycobacterium tuberculosis H37Ra ATCC 25177; assay type: toxicity; settings: read-out: Selectivity Index; in short: as §1
[13] = Selectivity index, ratio of GI50 for human PANC1 cells to MIC for active stage of Mycobacterium tuberculosis H37Ra ATCC 25177 infected in human THP1 cells; assay type: toxicity, cell-based; settings: PANC-1 cells, read-out: Selectivity Index; in short: as §1
[14] = Selectivity index, ratio of GI50 for human HeLa cells to MIC for dormant stage of Mycobacterium tuberculosis H37Ra ATCC 25177; assay type: toxicity, cell-based; settings: read-out: Selectivity Index; in short: as §1
[15] = Cytotoxicity against human PANC1 cells assessed as growth inhibition by MTT assay; assay type: cell-based; settings: PANC-1 cells; in short: as §2
[16] = Selectivity index, ratio of GI50 for human PANC1 cells to MIC for active stage of Mycobacterium tuberculosis H37Ra ATCC 25177; assay type: toxicity; settings: PANC-1 cells, read-out: Selectivity Index; in short: as §1
[17] = Cytotoxicity against human A549 cells assessed as growth inhibition by MTT assay; assay type: cell-based; in short: as §2
[18] = test system: Mycobacterium tuberculosis; experiment: Antitubercular activity against dormant stage of Mycobacterium tuberculosis H37Ra ATCC 25177 infected in human THP1 cells after 12 days by nitrate reductase assay; assay type: functional; settings: H37Ra ATCC 25177, 288 h; in short: as §3
[19] = test system: Mycobacterium tuberculosis; experiment: Antitubercular activity against active stage of Mycobacterium tuberculosis H37Ra ATCC 25177 after 8 days by XTT reduction menadione assay; assay type: functional; settings: H37Ra ATCC 25177, 192 h; in short: as §4
[20] = Selectivity index, ratio of GI50 for human PANC1 cells to MIC for dormant stage of Mycobacterium tuberculosis H37Ra ATCC 25177 infected in human THP1 cells; assay type: toxicity, cell-based; settings: PANC-1 cells, read-out: Selectivity Index; in short: as §1

COc1cc(-c2nc(SCCCn3cnc4sc5c(c4c3=O)CCCC5)n(C)c(=O)c2C#N)cc(OC)c1OC
selectivity ratio [1]: 3 | selectivity ratio [2]: 1 | GI50 [3]: 70.7 µg/mL (≈ 122 µM) | selectivity ratio [4]: 4 | MIC [5]: 26.9 µg/mL (≈ 46.4 µM) | selectivity ratio [6]: 3 | selectivity ratio [7]: 3 | selectivity ratio [8]: 4 | selectivity ratio [9]: 4 | MIC [10]: 26.1 µg/mL (≈ 45 µM) | GI50 [11]: 89.7 µg/mL (≈ 155 µM) | selectivity ratio [12]: 3 | selectivity ratio [13]: 1 | selectivity ratio [14]: 3 | GI50 [15]: 24.8 µg/mL (≈ 42.8 µM) | selectivity ratio [16]: 1 | GI50 [17]: 95.7 µg/mL (≈ 165 µM) | MIC [18]: 21.5 µg/mL (≈ 37.1 µM) | MIC [19]: 27.9 µg/mL (≈ 48.1 µM) | selectivity ratio [20]: 1

CCCCCn1c(SCCCn2cnc3sc4c(c3c2=O)CCCC4)nc(-c2cc(OC)c(OC)c(OC)c2)c(C#N)c1=O
selectivity ratio [1]: 2 | selectivity ratio [2]: > 3 | GI50 [3]: 73 µg/mL (≈ 115 µM) | selectivity ratio [4]: > 3 | MIC [5]: > 30 µg/mL | selectivity ratio [6]: 2 | selectivity ratio [7]: 2 | selectivity ratio [8]: > 3 | selectivity ratio [9]: > 3 | MIC [10]: > 30 µg/mL | GI50 [11]: > 100 µg/mL | selectivity ratio [12]: > 3 | selectivity ratio [13]: > 3 | selectivity ratio [14]: 2 | GI50 [15]: > 100 µg/mL | selectivity ratio [16]: > 3 | GI50 [17]: > 100 µg/mL | MIC [18]: > 30 µg/mL | MIC [19]: > 30 µg/mL | selectivity ratio [20]: > 3

CCCCCCc1cc2c(=O)n(CCSc3nc(-c4cc(OC)c(OC)c(OC)c4)c(C#N)c(=O)[nH]3)cnc2s1
selectivity ratio [1]: 4 | selectivity ratio [2]: 2 | GI50 [3]: 76.3 µg/mL (≈ 131 µM) | selectivity ratio [4]: 5 | MIC [5]: 17.1 µg/mL (≈ 29.4 µM) | selectivity ratio [6]: 5 | selectivity ratio [7]: 4 | selectivity ratio [8]: 5 | selectivity ratio [9]: 6 | MIC [10]: 19.1 µg/mL (≈ 32.8 µM) | GI50 [11]: 96.4 µg/mL (≈ 166 µM) | selectivity ratio [12]: 6 | selectivity ratio [13]: 2 | selectivity ratio [14]: 4 | GI50 [15]: 36.5 µg/mL (≈ 62.7 µM) | selectivity ratio [16]: 2 | GI50 [17]: 96.8 µg/mL (≈ 166 µM) | MIC [18]: 18.8 µg/mL (≈ 32.3 µM) | MIC [19]: 15.6 µg/mL (≈ 26.8 µM) | selectivity ratio [20]: 2

CCCCCCCCCCCn1c(SCCCn2cnc3sc4c(c3c2=O)CCCC4)nc(-c2cc(OC)c(OC)c(OC)c2)c(C#N)c1=O
selectivity ratio [1]: > 3 | selectivity ratio [2]: > 3 | GI50 [3]: > 100 µg/mL | selectivity ratio [4]: > 3 | MIC [5]: > 30 µg/mL | selectivity ratio [6]: > 3 | selectivity ratio [7]: > 3 | selectivity ratio [8]: > 3 | selectivity ratio [9]: > 3 | MIC [10]: > 30 µg/mL | GI50 [11]: > 100 µg/mL | selectivity ratio [12]: > 3 | selectivity ratio [13]: > 3 | selectivity ratio [14]: > 3 | GI50 [15]: > 100 µg/mL | selectivity ratio [16]: > 3 | GI50 [17]: > 100 µg/mL | MIC [18]: > 30 µg/mL | MIC [19]: > 30 µg/mL | selectivity ratio [20]: > 3

CCCCCCCc1cc2c(=O)n(CCSc3nc(-c4cc(OC)c(OC)c(OC)c4)c(C#N)c(=O)[nH]3)cnc2s1
selectivity ratio [1]: 7 | selectivity ratio [2]: 4 | GI50 [3]: 75.4 µg/mL (≈ 127 µM) | selectivity ratio [4]: 6 | MIC [5]: 11.1 µg/mL (≈ 18.6 µM) | selectivity ratio [6]: 7 | selectivity ratio [7]: 6 | selectivity ratio [8]: 5 | selectivity ratio [9]: 7 | MIC [10]: 17.1 µg/mL (≈ 28.7 µM) | GI50 [11]: 88.1 µg/mL (≈ 148 µM) | selectivity ratio [12]: 7 | selectivity ratio [13]: 6 | selectivity ratio [14]: 4 | GI50 [15]: 72.6 µg/mL (≈ 122 µM) | selectivity ratio [16]: 7 | GI50 [17]: 79.7 µg/mL (≈ 134 µM) | MIC [18]: 13.6 µg/mL (≈ 22.8 µM) | MIC [19]: 11.1 µg/mL (≈ 18.6 µM) | selectivity ratio [20]: 5

CCCCCCCCn1c(SCCCn2cnc3sc4c(c3c2=O)CCCC4)nc(-c2cc(OC)c(OC)c(OC)c2)c(C#N)c1=O
selectivity ratio [1]: > 3 | selectivity ratio [2]: > 3 | GI50 [3]: > 100 µg/mL | selectivity ratio [4]: > 3 | MIC [5]: > 30 µg/mL | selectivity ratio [6]: > 3 | selectivity ratio [7]: > 3 | selectivity ratio [8]: > 3 | selectivity ratio [9]: > 3 | MIC [10]: > 30 µg/mL | GI50 [11]: > 100 µg/mL | selectivity ratio [12]: > 3 | selectivity ratio [13]: > 3 | selectivity ratio [14]: > 3 | GI50 [15]: > 100 µg/mL | selectivity ratio [16]: > 3 | GI50 [17]: > 100 µg/mL | MIC [18]: > 30 µg/mL | MIC [19]: > 30 µg/mL | selectivity ratio [20]: > 3
